The text below walks through data of ChEMBL document CHEMBL1143945, “N-phenethyl and N-naphthylmethyl isatins and analogues as in vitro cytotoxic agents” (Bioorg Med Chem, 2008).

Experiment [1] deals with MCF7. As to the kind of experiment: Cytotoxicity against human MCF7 cells. The experiment is classed as functional, cell-based. Summed up:
(§1)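 ATCC lines kept in RPMI-1640 with 2 mM L-glutamine, sodium bicarbonate, 5% FCS at 37 °C, 5% CO2. Adherent cells trypsinized, and viable cells counted by Trypan blue on a hemocytometer before seeding. MTS (CellTiter 96 AQueous One) metabolic read-out. IC50 is 50% inhibition of metabolic activity from sigmoidal dose-response curves. Triplicates in at least two independent experiments.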

For experiment [2], the system named is Jurkat. In words: Cytotoxicity against human Jurkat cells. The experiment is classed as functional, cell-based. Summed up:
as §1

In experiment [3] the test system is HCT-116. In words: Cytotoxicity against human HCT116 cells. Format: functional, cell-based. Summed up:
as §1

The subject of experiment [4] is PC-3. As to the kind of experiment: Cytotoxicity against human PC3 cells. Format: functional, cell-based. Summed up:
as §1

Experiment [5] in a line: Inhibition of bovine neuronal tubulin polymerization for 20 mins. Set-up: species or system Bos taurus. Summed up: (§2)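 Purified bovine neuronal tubulin reaction mix from a commercial kit, run per the manufacturer. Compound or DMSO vehicle is added at varying concentrations. Polymerization is followed kinetically at 37 °C for 1 h by fluorescence, excitation 360 ± 10 nm and emission 440 ± 10 nm. IC50 is read at the 20 or 60 min time point. Duplicates in one experiment.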

The nature of experiment [6]: Inhibition of bovine neuronal tubulin polymerization for 60 mins. Further details: species or system Bos taurus. A digest of the protocol:
as §2

Experiment [7] has as its system MDA-MB-231. As to the kind of experiment: Cytotoxicity against human MDA-MB-231 cells. The experiment is classed as functional, cell-based. Summed up:
as §1

Experiment [8] relates to U-937. As to the kind of experiment: Cytotoxicity against human U937 cells. Format: functional, cell-based. Summed up: as §1
The subject of experiment [9] is A-375. As to the kind of experiment: Cytotoxicity against human A375 cells. The experiment is classed as functional, cell-based. A digest of the protocol: as §1

pIC50: −log10 of the molar value.

The term pIC50 denotes the IC50 on a negative log10 scale, so that one unit is a factor of ten. For the compound `O=C1C(=O)N(Cc2ccc3ccccc3c2)c2c(Br)cc(Br)cc21`, the pIC50 in [1] was 5.46; in experiment [2], 6.39; in experiment [3] it was 5.82; in [4], 5.64; in experiment [5] it was 5.54; in experiment [6], 5.19. For the same compound, the pIC50 was 5.59 in [7], 6.13 in [8] and 5.18 in [9].

Take `O=C1C(=O)N(CCc2ccc(Br)cc2)c2c(Br)cc(Br)cc21`: the pIC50 in [1] was 5.22; in [2], 5.94; in experiment [3], 5.79; in [4] it was 5.66; in [7], 5.70; in experiment [8], 6.06. For the same compound, the pIC50 in experiment [9] was 5.36.

Compound `O=C(CN1C(=O)C(=O)c2cc(Br)cc(Br)c21)c1cccc(Br)c1` had a pIC50 in [8] of 5.20.

In turn, `COc1cccc(C(=O)CN2C(=O)C(=O)c3cc(Br)cc(Br)c32)c1` gave a pIC50 in experiment [8] of 5.33.

`O=C(CN1C(=O)C(=O)c2cc(Br)cc(Br)c21)c1ccc(Br)cc1` gave a pIC50 in [8] of 5.04. This pIC50 lies 0.29 log units lower than the previous one.

On to `CC[C@]1(O)C[C@@H]2CN(CCc3c([nH]c4ccccc34)[C@@](C(=O)OC)(c3cc4c(cc3OC)N(C)[C@H]3[C@@](O)(C(=O)OC)[C@H](OC(C)=O)[C@]5(CC)C=CCN6CC[C@]43[C@@H]65)C2)C1` [VINBLASTINE], for which the results for the pIC50 in experiment [5] and in experiment [6] were 6.02 and 5.78, respectively.

As for `COc1cccc(CCN2C(=O)C(=O)c3cc(Br)cc(Br)c32)c1`, the pIC50 in experiment [2] is 5.70; in [7] it was 5.28; in experiment [8], 5.97.

`O=C1C(=O)N(CCc2cccc(Br)c2)c2c(Br)cc(Br)cc21`: the pIC50 in [1] is 5.39; in experiment [2], 5.92; in experiment [3] it was 5.85; in experiment [4], 5.68; in experiment [7], 5.57; in experiment [8], 6.11. In experiment [9], the pIC50 was 5.46.

In the case of `COc1ccc(CCN2C(=O)C(=O)c3cc(Br)cc(Br)c32)cc1`, the pIC50 in [2] is 5.58; in [7] it was 5.35; in [8], 5.63.

As to `O=C1C(=O)N(CCc2ccccc2)c2c(Br)cc(Br)cc21`, the pIC50 in experiment [2] was 5.82; in experiment [5] it was 5.39; in experiment [6], 5.18; in [7], 5.36; in [8] it was 6.11.

For the compound `O=C1C(=O)N(Cc2cccc3ccccc23)c2c(Br)cc(Br)cc21`, the pIC50 in experiment [1] was 5.11; in [2], 6.04; in experiment [3], 5.94; in [4], 5.84; in experiment [5], 5.33; in [6], 4.92. Also, the pIC50 in [7] is 5.60; in [8], 6.72; in experiment [9], 5.40.

The compound `O=C(CN1C(=O)C(=O)c2cc(Br)cc(Br)c21)c1ccccc1` gave a pIC50 in experiment [8] of 5.00.

The compound `COc1ccc(C(=O)CN2C(=O)C(=O)c3cc(Br)cc(Br)c32)cc1` had a pIC50 in experiment [8] of 5.27.
